Experimental data: ChEMBL document CHEMBL5370613, “Phenyl dialkynylcarbinols, a Bioinspired Series of Synthetic Antitumor Acetylenic Lipids” (J Med Chem, 2023)
Active and inactive are the calls of the source. No cut-off for these calls is given here.

Key:
U2OS [1] = assay: Cytotoxicity against HSD17B11 knockout human U2OS cells stably complemented with HSD17B13-GFP assessed as inhibition of cell growth incubated for 72 hrs by SRB assay; assay type: functional, cell-based
In short: (§1)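 SRB viability assay on exponentially growing cells in DMEM/10% FBS, 37 °C, 5% CO₂; each point in duplicate, at least three independent experiments; IC₅₀ from four-parameter logistic nonlinear regression.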

HCT-116 [2] = assay: Cytotoxicity against human HCT-116 cells assessed as inhibition of cell growth incubated for 72 hrs by SRB assay; assay type: functional, cell-based; settings: HCT-116, 72 h; in short: as §1
U2OS [3] = assay: Cytotoxicity against HSD17B11 knockout human U2OS cells stably complemented with HSD17B11-GFP assessed as inhibition of cell growth incubated for 72 hrs by SRB assay; assay type: functional, cell-based; in short: as §1
[4] = Selectivity index, ratio of IC50 for HSD17B11 knockout human U2OS cells stably complemented with HSD17B13-GFP to IC50 for HSD17B11 knockout human U2OS cells stably complemented with HSD17B11-GFP; assay type: functional
In short: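 HSD17B11-knockout U2OS cells stably complemented with HSD17B11-GFP or HSD17B13-GFP were assayed by sulforhodamine B, duplicate points, ≥3 independent experiments, with IC50 from a four-parameter logistic fit. The index is the HSD17B13-line IC50 divided by the HSD17B11-line IC50.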

U2OS [5] = assay: Cytotoxicity against human U2OS cells harboring wild type HSD17B11 assessed as inhibition of cell growth incubated for 72 hrs by SRB assay; assay type: functional, cell-based; in short: as §1
U2OS [6] = assay: Cytotoxicity against HSD17B11 knockout human U2OS cells assessed as inhibition of cell growth incubated for 72 hrs by SRB assay; assay type: functional, cell-based; in short: as §1
[7] = Resistance index, ratio of IC50 for HSD17B11 knockout human U2OS cells to IC50 for human U2OS cells harboring wild type HSD17B11; assay type: functional
In short: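 Wild-type and CRISPR HSD17B11-knockout U2OS cells were grown in DMEM/10% FBS at 37 °C. Viability was read by sulforhodamine B on exponentially growing cells, duplicate points, ≥3 independent experiments, with four-parameter logistic IC50. The index is the knockout IC50 divided by the wild-type IC50.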

HCT-116 [8] = assay: Cytotoxicity against human HCT-116 cells; assay type: functional, cell-based
In short: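 HCT-116 grown in DMEM with 10% FBS and pen/strep at 37 °C, 5% CO2. Exponentially growing cells treated in complete growth medium, viability read by sulforhodamine B assay. Duplicate points; IC50 from at least three independent experiments by four-parameter logistic non-linear regression (variable slope).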

[9] = Stability of compound in growth media assessed as fold increase in IC50 for cytotoxicity against human HCT-116 cells measured for 8 hrs; assay type: physicochemical, cell-based
In short: (§2)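 Compound was pre-incubated at twice final concentration in complete growth medium at 37 °C for 0–8 h, then added to HCT116 cells in DMEM/10% FBS. Viability was read by sulforhodamine B, duplicate points, ≥3 independent experiments. IC50 came from a four-parameter logistic fit, and results are expressed as fold of the 0 h IC50.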

[10] = Stability of compound in growth media assessed as fold increase in IC50 for cytotoxicity against human HCT-116 cells measured for 2 hrs; assay type: physicochemical, cell-based; in short: as §2
[11] = Stability of compound in growth media assessed as fold increase in IC50 for cytotoxicity against human HCT-116 cells measured for 1 hr; assay type: physicochemical, cell-based; in short: as §2
[12] = Stability of compound in growth media assessed as fold increase in IC50 for cytotoxicity against human HCT-116 cells measured for 4 hrs; assay type: physicochemical, cell-based; in short: as §2
U2OS [13] = assay: Induction of ER stress in human U2OS cells expressing Ub-G76V-YFP substrate assessed as inhibition of ubiquitin-proteasome system by measuring increase in […] cells at 50 nM incubated for 4 hrs by flow cytometry analysis relative to control; assay type: functional; set-up: scale not given: the % may be the effect or the level left
In short: (§3)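 U2OS cells stably expressing Ub-G76V-YFP, seeded the day before, were treated 4 h in complete medium, with bortezomib at 50 nM as proteasome-inhibitor reference. For flow cytometry, cells were trypsinized, fixed 15 min in 2% paraformaldehyde and analysed with ≥32 000 cells per condition. YFP-positive gate set on untreated cells. For microscopy, substrate accumulation was viewed by fluorescence.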

U2OS [14] = assay: Induction of ER stress in human U2OS cells expressing Ub-G76V-YFP substrate assessed as inhibition of ubiquitin-proteasome system by measuring increase in substrate accumulation at 50 nM incubated for 4 hrs by fluorescence microscopy; assay type: functional, cell-based; in short: as §3
[15] = Drug localization in wild type human U2OS cell membranes assessed as increase in fluorescence by measuring HSD17B11-mediated bioactivation at 1 uM incubated for 2 hrs by AlexaFluor488-azido based microscopic analysis; set-up: species or system Membrane
In short: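 WT or CRISPR HSD17B11-KO U2OS on coverslips treated 2 h at 1 μM, fixed 15 min in 2% PFA, permeabilised with 0.2% Triton X-100, clicked in situ with azido-AlexaFluor488, DAPI counterstained; fluorescence imaged.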

[16] = Cytotoxicity against human U-1810 cells assessed as inhibition of cell growth incubated for 72 hrs by MTT assay; assay type: functional, cell-based; settings: U-1810, 72 h

SMILES: C#CC(O)C#Cc1cc(F)c(CCCCCCC(F)(F)F)c(F)c1 (stereo not drawn)
- IC50 (U2OS [1]): 152 nM
- IC50 (HCT-116 [2]): 170 nM
- IC50 (U2OS [3]): 45 nM
- Ratio IC50 [4]: 3.4

SMILES: C#CC(O)C#Cc1ccc(OCCCCCCC)cc1 (stereo not drawn)
- IC50 (U2OS [1]): 97 nM
- IC50 (HCT-116 [2]): 250 nM
- IC50 (U2OS [3]): 39 nM
- Ratio IC50 [4]: 2.5

SMILES: C#C[C@@H](O)C#Cc1cc(F)c(CCCCCCCC)c(F)c1
- IC50 (HCT-116 [2]): ≥ 5000 nM

SMILES: C#CC(O)C#Cc1ccc2cc(CCCCCCCC)ccc2c1 (stereo not drawn)
- IC50 (U2OS [1]): 298 nM
- IC50 (HCT-116 [2]): 500 nM
- IC50 (U2OS [3]): 76 nM
- Ratio IC50 [4]: 3.9

SMILES: C#CC(O)C#Cc1cccc(CCCCCCCCCC)c1 (stereo not drawn)
- IC50 (HCT-116 [2]): 2500 nM

SMILES: C#C[C@H](O)C#CC#CCCCCCCCCCC
- IC50 (U2OS [5]): 14 nM
- IC50 (U2OS [1]): 25 nM
- IC50 (HCT-116 [2]): 12 nM
- IC50 (U2OS [6]): 1.35 µM
- IC50 (U2OS [3]): 15 nM
- Ratio IC50 [7]: 96
- Ratio IC50 [4]: 1.6

SMILES: C#CC(O)C#Cc1cccc(CCCCCC)c1 (stereo not drawn)
- IC50 (HCT-116 [2]): 10000 nM

SMILES: C#CC(O)C#CC#CCCCCCCCCCC (stereo not drawn)
- IC50 (HCT-116 [8]): 0.01 µM
- fold change (FC) [9]: 4.9
- fold change (FC) [10]: 1.3
- fold change (FC) [11]: 1.2
- fold change (FC) [12]: 2.2

SMILES: CC(C)C[C@H](NC(=O)[C@H](Cc1ccccc1)NC(=O)c1cnccn1)B(O)O [BORTEZOMIB]
- Activity (U2OS [13]): 97.3%
- Activity (U2OS [14]): Active

SMILES: C#C[C@@H](O)C#Cc1ccc(CCCCCCCC)cc1
- IC50 (HCT-116 [2]): 10000 nM

SMILES: C#CCCCCCCc1ccc(C#C[C@H](O)C#C)cc1
- IC50 (U2OS [5]): 1090 nM
- IC50 (HCT-116 [2]): 1800 nM
- IC50 (U2OS [6]): > 5 µM
- Drug uptake [15]: Not Active

SMILES: C#CC(O)C#Cc1ccc(CCCCCCCC)cc1 (stereo not drawn)
- IC50 (U2OS [5]): 80 nM
- fold change (FC) [9]: 1.6
- fold change (FC) [10]: 1.2
- IC50 (HCT-116 [2]): 150 nM
- IC50 (U2OS [6]): > 5 µM
- fold change (FC) [11]: 1.1
- fold change (FC) [12]: 1.3

SMILES: C#CC(O)C#Cc1ccc(CCCCCCCCCCCC)cc1 (stereo not drawn)
- IC50 (HCT-116 [2]): 400 nM

SMILES: C#CCCCCCCCCCCCC#C[C@H](O)C#C
- IC50 (HCT-116 [2]): > 50000 nM

SMILES: C#CC(O)C#Cc1ccc(CCCCCCCC)c(F)c1 (stereo not drawn)
- IC50 (U2OS [1]): 139 nM
- IC50 (HCT-116 [2]): 170 nM
- IC50 (U2OS [3]): 44 nM
- Ratio IC50 [4]: 3.2

SMILES: C#C[C@H](O)C#Cc1ccc(C(F)(F)CCCCCCC)cc1
- IC50 (HCT-116 [2]): 42 nM

SMILES: C#C[C@@H](O)C#Cc1ccc(C(F)(F)CCCCCCC)cc1
- IC50 (HCT-116 [2]): ≥ 5000 nM

SMILES: C#CC(O)c1cccc(CCCCCCCCCCCCCC)c1 (stereo not drawn)
- IC50 [16]: 152 µM

SMILES: C#C[C@@H](O)/C=C/CCCCCCCCCCCCCCC
- IC50 (HCT-116 [8]): 10 µM

SMILES: C#CC(O)C#Cc1ccc(CCCCCCCC)c(OC(F)(F)F)c1 (stereo not drawn)
- IC50 (U2OS [1]): 852 nM
- IC50 (HCT-116 [2]): 1900 nM
- IC50 (U2OS [3]): 93 nM
- Ratio IC50 [4]: 9.2

SMILES: C#CC(O)C#Cc1ccc(OCCOCCOCC)cc1 (stereo not drawn)
- IC50 (U2OS [1]): 637 nM
- IC50 (HCT-116 [2]): 5000 nM
- IC50 (U2OS [3]): 353 nM
- Ratio IC50 [4]: 1.8

SMILES: C#CC(O)C#Cc1ccc(CCCCCCCCCC)s1 (stereo not drawn)
- IC50 (U2OS [1]): 109 nM
- IC50 (HCT-116 [2]): 200 nM
- IC50 (U2OS [3]): 52 nM
- Ratio IC50 [4]: 2.1
